Hits are enriched below; roughly 1.9% of the tested compounds scored in any of these assays.
Xi reactivation: X-chromosome reactivation activator. activation, % at 7.58 µM. XiGFP mouse fibroblasts, % GFP-positive cells imaging, 3 d; cells co-treated with 5-aza-dC sensitizer; scaled so ellipticine positive control = 100%. actives 0.055% (n = 360,000);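 active = mean normalized replicate activation at least 10% and every replicate at or above 10%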
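material = 68-5-11 XiGFP fibroblast line | medium = DMEM plus 5-aza-dC sensitizer | schedule = 3 days compound exposure | benchmarks = positive control ellipticine, 6 µM final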
Rpn11 block: blocks the human proteasome subunit Rpn11 | O00487 | human 26S proteasome, Ub4-pepOG fluorescence polarization; 20S core pre-blocked with epoxomicin | inhibition, % at 20 µM | actives 0.59% (n = 360,000) | AID 588493;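 active = inhibition at 20 µM, scaled to each plate's controls, above about 33%, limit read from the data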
ABHD5 PLIN5 PPI: ABHD5-PLIN5 protein interaction inhibition | Split G. princeps luciferase complementation, luminescence, 4 h | inhibition, % at 4 µM | actives 0.78% (n = 360,000);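 active = inhibition above the mean inhibition across every tested compound plus 3 SD, cut at about 22% in these data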
Target sequence (Q00G26 whole entry, looked up): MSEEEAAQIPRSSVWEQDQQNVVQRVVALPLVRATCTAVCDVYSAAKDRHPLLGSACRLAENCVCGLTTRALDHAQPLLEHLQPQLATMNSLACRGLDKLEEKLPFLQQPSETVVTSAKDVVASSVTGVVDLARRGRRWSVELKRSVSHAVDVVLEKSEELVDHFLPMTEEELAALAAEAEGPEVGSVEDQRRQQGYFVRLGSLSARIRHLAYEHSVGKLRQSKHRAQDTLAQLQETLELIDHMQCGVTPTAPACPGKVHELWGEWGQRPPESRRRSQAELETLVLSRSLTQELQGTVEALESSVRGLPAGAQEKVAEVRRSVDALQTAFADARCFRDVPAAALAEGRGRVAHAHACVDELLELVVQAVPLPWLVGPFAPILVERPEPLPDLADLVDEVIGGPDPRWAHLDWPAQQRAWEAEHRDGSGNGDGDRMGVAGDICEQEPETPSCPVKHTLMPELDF
Target sequence (Q8WTS1 whole entry, looked up): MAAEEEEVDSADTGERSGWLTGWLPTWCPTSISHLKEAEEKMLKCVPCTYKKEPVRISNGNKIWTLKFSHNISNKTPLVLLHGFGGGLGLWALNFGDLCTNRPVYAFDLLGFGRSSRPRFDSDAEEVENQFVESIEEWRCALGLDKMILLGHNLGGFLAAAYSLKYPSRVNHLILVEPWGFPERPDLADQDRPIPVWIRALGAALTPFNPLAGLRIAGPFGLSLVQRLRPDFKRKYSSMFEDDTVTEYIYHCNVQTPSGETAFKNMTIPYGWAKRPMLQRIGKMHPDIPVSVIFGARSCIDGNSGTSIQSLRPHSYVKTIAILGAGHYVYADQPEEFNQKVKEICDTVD
Rin1-Abl PPI inh: human Rin1-Abl interaction inhibition; inhibition, % at 7.35 µM; actives 0.4% (n = 360,000); TR-FRET Rin1/Abl binding, biochemical; P00519+Q13671; AID 588664; in the data active = inhibition above about 5%, passing the limit was not always enough
NadD inh: blocks S. aureus nicotinate mononucleotide adenylyltransferase; purified NadD enzyme, colorimetric absorbance read-out; inhibition, % at 20 µM; actives 0.78% (n = 360,000); AID 602399; in the data active = inhibition above about 26%
ABHD5-PLIN5 conf: confirmation of human ABHD5-PLIN5 interaction inhibitors | shares compounds with ABHD5 PLIN5 PPI | actives 67% (n = 2,200) | AID 651612 | biochemical ABHD5-PLIN5 interaction, luminescence | inhibition, % at 4 µM; in the data active = inhibition above about 23%
HNF4 counter: HNF4 split-luciferase signal hit, counter-screen; shares compounds with ABHD5 PLIN5 PPI; HNF4 dimerization, luminescence, biochemical; inhibition, % at 4 µM; actives 77% (n = 2,200); AID 651674;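 active = mean inhibition across replicate wells exceeding the computed hit threshold, cut at about 13% in these data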;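 note: light from luciferase halves that rejoin when HNF4 fusion proteins dimerize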
A number is an active result; 0 = inactive; - = no result given; ! = not confirmed by another sample.

SMILES | Xi reactivation | Rpn11 block | ABHD5 PLIN5 PPI | Rin1-Abl PPI inh | NadD inh | ABHD5-PLIN5 conf | HNF4 counter
CCCC(=O)OCCNc1cc(Sc2nccn2C)c2nonc2c1[N+](=O)[O-] | 22.6 | 0 | 28.2 | 0 | 0 | 55.7 | 109.0
O=C1Cc2ccccc2Sc2ccccc21 | - | 0 | 39 | 0 | 0 | 0 | 12
COc1cc(/C=C/C(=O)c2cccc([N+](=O)[O-])c2)cc(OC)c1OC | 0 | 0 | 29.6 | 0 | 0 | 95.1 | 92.3
Cc1noc(C)c1NC(=O)Nc1ccc2c(c1)C(=O)N([C@@H](C)CO)C[C@H](C)[C@@H](CN(C)C(=O)Nc1cccc3ccccc13)OCCCC[C@@H](C)O2 | 0 | - | - | - | - | - | -
COc1cc(/C=C/C(=O)c2c(O)ccc3c(C)cc(=O)oc23)ccc1O | - | 0 | 50.9 | 0 | 0 | 61.3 | 63.5
CNc1cnn(-c2ccccc2)c(=O)c1Cl | - | 0 | 0 | 0 | 0 | - | -
CN(C)CCC(=O)C(Cc1ccccc1)c1ccccc1 (stereo unspecified) | 0 | 0 | 29 | 0 | 0 | 60 | 93
O=C(c1ccccc1)N1CC2(C1)[C@@H](c1ccccc1)[C@@H](CO)N2Cc1cccnc1 | 0 | - | - | - | - | - | -
O=C(N/N=C\C=C\c1ccc2c(c1)OCO2)c1ccc(F)cc1 | 0 | 0 | 0 | 0 | 0 | - | -
Cc1nnc(NC(=O)c2nc(S(=O)(=O)Cc3ccccc3)ncc2Cl)s1 | 0 | 0 | 34 | 0 | 0 | 71 | 51
O=C(N/N=C/C(Br)=C/c1ccccc1)c1cc(-c2ccco2)[nH]n1 | 0 | 0 | 25 | 0 | 0 | 22 | 72
COc1ccc(NC(=O)c2ccc(-c3csc(C)n3)cc2)cc1 | 0 | 0 | 0 | 0 | 0 | - | -
CC1=C/C(=C\C=C(C#N)C#N)N(C)c2ccccc21 | 0 | - | 0 | 0 | 0 | - | -
Cn1cc(CN(CCCN2CCOCC2)C(=S)Nc2cccc(Cl)c2)c2ccccc21 | 0 | 0 | 25.4 | 0 | 0 | 0 | 0
CCC(C)(C)n1nnnc1C(C(C)C)N(CCN1CCOCC1)Cc1cc2cccc(C)c2[nH]c1=O (stereo unspecified) | - | 0 | 0 | 0 | 0 | - | -
CCn1c(SCC(=O)N/N=C/C=C/c2ccco2)nnc1-c1ccc(OC)cc1 | 0 | 0 | 30 | 0 | 0 | 0 | 40
C[C@@H]1CN([C@@H](C)CO)C(=O)Cc2cc(NS(=O)(=O)c3ccc(F)cc3)ccc2O[C@@H]1CN(C)S(=O)(=O)c1cn(C)cn1 | 0 | - | - | - | - | - | -
O=C1OC(c2ccc(Cl)cc2)=N/C1=C\C=C\c1ccco1 | 0 | 0 | 53 | 0 | 0 | 0 | 17
Cc1ccc(-c2cc(C(=O)NCc3ccco3)c3ccccc3n2)o1 | - | 0 | 44 | 0 | 0 | 0 | 30
COc1ccccc1N1CCNC(C)C1=O (stereo unspecified) | 0 | 0 | 57.2 | 0 | 0 | 0 | 14.7
Cc1ccc(-c2nnc(-c3ccccc3S(=O)(=O)Cc3ccc(Cl)cc3)o2)cc1 | - | 0 | 0 | 0 | 0 | - | -
Cc1ccc(C2=NN=C(NC(=O)CSc3nncn3C)SC2)cc1 | 0 | 0 | 44.9 | 0 | 0 | 70.2 | 102.1
COc1ccc(-c2cnc3c(c2)C(=O)N([C@@H](C)CO)C[C@@H](C)[C@H](CN(C)C(=O)C2CC2)O3)cc1 | 0 | - | - | - | - | - | -
Cc1ccc(C2CC(c3ccccc3)=NN2C(=S)Nc2ccccc2)o1 (stereo unspecified) | - | 0 | 42 | 0 | 0 | 0 | 0
COc1ccc(C[C@@H]2CCc3cnnn3COC[C@H](C)NC2=O)cc1 | 0 | - | - | - | - | - | -
SMILES | Xi reactivation | Rpn11 block | ABHD5 PLIN5 PPI | Rin1-Abl PPI inh | NadD inh | ABHD5-PLIN5 conf | HNF4 counter
Cc1nc2c(o1)CCc1ccccc1C2N1CCN(C)CC1 (stereo unspecified) | 0 | 0 | 56.9! | 0 | 0 | 40.0 | 0
COc1ccc2c3c(n(C)c2c1)[C@@H](CO)N(C(=O)Nc1ccc(F)cc1)CC31CCN(S(=O)(=O)c2cccc(F)c2)CC1 | 0 | - | - | - | - | - | -
COc1cc(C)cc(C(=O)C=Cc2ccccc2)c1O | 0 | 0 | 64.1 | 0 | 0 | 94.6 | 75.2
CCn1c(=O)cc(C(=O)OC)sc1=Nc1ccc(F)c(F)c1 | 0 | 0 | 27.4 | 0 | 0 | 59.3 | 39.7
CCC(=O)Nc1ccc2c(c1)C(=O)N(C)[C@H]1CC[C@H](CC(=O)NCCN3CCCCC3)O[C@@H]1CO2 | 0 | - | - | - | - | - | -
BrC(=C\c1ccccc1)/C=N/n1cnnc1 | 0 | 0 | 38 | 0 | 0 | 42 | 45
Cc1nnc(NC(=O)CS(=O)(=O)Cc2ccccc2)s1 | 0 | 0 | 0 | 0 | 0 | - | -
CCS(=O)(=O)N1CC2(C1)[C@@H](c1ccccc1)[C@@H](CO)N2C(=O)C1CCC1 | 0 | - | - | - | - | - | -
O=C1[C@H]2[C@@H](c3ccc(F)cc3)N3C(=O)N(c4cccc(Cl)c4)C(=O)[C@@]3(Cc3ccc(Cl)cc3)[C@H]2C(=O)N1C1CCCCC1 | 0 | 0 | 0 | 0 | 0 | - | -
Nc1nc(C(=O)N2CCOCC2)nn1S(=O)(=O)c1ccc(Cl)cc1 | - | 0 | 0 | 0 | 0 | - | -
COc1cccc2sc3ccc(NCCC4CCCN4C)cc3c(=O)c12 (stereo unspecified) | 0 | 0 | 0 | 0 | 0 | - | -
COCC(=O)N1CC2(CN[C@H](CO)c3c2c2ccc(OC)cc2n3C)C1 | 0 | - | - | - | - | - | -
CN1C2CCC1/C(=C\c1ccccc1F)C(=O)/C2=C/c1ccccc1F | 0 | 0 | 25 | 0 | 0 | 26 | 27
O=C(O)c1ccc(S(=O)(=O)c2ccc([N+](=O)[O-])cc2[N+](=O)[O-])cc1 | 0 | 0 | 42.3 | 0 | 0 | 68.3 | 110.2
C[C@@H]1COCn2nncc2CC[C@H](C)C(=O)N1 | 0 | - | - | - | - | - | -
O=C(NC1(O)C(=O)c2ccccc2C1=O)c1ccc(C(F)(F)F)cc1 | 0 | 0 | 28 | 18 | 0 | 54 | 64
Cc1noc(C)c1S(=O)(=O)Nc1ccc2c(c1)CC(=O)N([C@@H](C)CO)C[C@@H](C)[C@@H](CN(C)Cc1ccc(C(=O)Nc3ccccc3N)cc1)O2 | 0 | - | - | - | - | - | -
Cc1ccc(-c2cc(C(=O)O)c3cc(Br)ccc3n2)o1 | 0 | 0 | 27 | 0 | 0 | 79 | 88
CC(C)C[C@H]1CNC(=S)N1C[C@H]1CCCN1C[C@H](Cc1ccc(O)cc1)N1C[C@H](Cc2ccccc2)N(CC2CCCCCC2)C1=S | 0 | 0 | 0 | 0 | 0 | - | -
Cc1cc(C)nc(NC(=O)c2c(-c3c(Cl)cccc3Cl)noc2C)n1 | - | 0 | 0 | 0 | 0 | - | -
CC(C)NC(=O)N[C@H]1CC[C@H](CCNS(=O)(=O)c2ccc(F)cc2)O[C@@H]1CO | 0 | - | - | - | - | - | -
